Measurements gathered from unrelated publications.
Lines come from different studies, so protocols differ.
Target: Calcium/calmodulin-dependent protein kinase type II subunit delta (CAMK2D, Homo sapiens, UniProt Q13557)

The remaining binding of c1cncc(-c2cccc(Nc3nccc(NC4CCCCC4)n3)c2)c1 is reported as 92% (binding; competition with immobilised ligand; 10 µM).
For c1cnn2ncc(-c3ccnc(N4CCC45COC5)n3)c2c1, the remaining binding was 83% (binding; 1 µM).
For COc1ncc2cc3ccccc3nc2c1C#N, the remaining binding was 98% (cell-free assay; competition with immobilised ligand; 5 µM).
With C=CC(=O)N1CCC(C(=O)NCC(=O)N2CCN(c3nc(-c4cnc(N)nc4C(F)F)nc(N4CCOCC4)n3)CC2)CC1 the remaining binding was 100% (binding; competition with immobilised ligand; 1 µM).
CN(CCCC(F)(F)F)c1nccc(-c2cnn3ncccc23)n1 gave a remaining binding of 100% (binding; 1 µM).
For O=C(NCCCN1CCOCC1)c1ccc(Nc2ncc(Cl)c(-c3ccc(Cl)s3)n2)cc1, the remaining binding was 83% (binding; competition with immobilised ligand; 1 µM).
For N[C@H]1CCN(c2nccc(-c3cnn4ncccc34)n2)C1, the remaining binding was 100% (binding; 1 µM).
COc1cc(-c2cn(C3CCc4ccccc4N(CC(F)(F)F)C3=O)nn2)ccc1-n1ccc(C)n1 (stereo not shown) gave a remaining binding of 100% (cell-free assay; competition with immobilised ligand; 1 µM).
For COc1ccnn2ncc(-c3ccnc(N(C)C)n3)c12, the remaining binding was 81% (binding; 1 µM).
For Nc1ncc2c(n1)-c1c([nH]c3ccc(C#CC4CC4)cc13)CCCC2, the remaining binding was 95% (binding; competition with immobilised ligand; 1 µM).
With O=C(Nc1c[nH]nc1C(=O)NC1CCNCC1)c1cc(F)cc(F)c1 the remaining binding was 100% (binding; competition with immobilised ligand; 1 µM).
Cc1c(C(=O)O)cc(-c2ccc(C3CCNCC3)cc2)c2ccc(-c3ccc(C(F)(F)F)cc3)cc12 gave a remaining binding of 100% (cell-free assay; competition with immobilised ligand; 1 µM).
COc1cnc(Nc2cccc(S(N)(=O)=O)c2)nc1N1CCN(c2ccccc2)CC1 has a remaining binding of 92% (binding; competition with immobilised ligand; 1 µM).
CCS(=O)(=O)c1cc2cc(C[C@](O)(CC(C)(C)c3ccc(F)cc3C(N)=O)C(F)(F)F)[nH]c2cn1 has a remaining binding of 100% (cell-free assay; competition with immobilised ligand; 1 µM).
With O=C(NCCCN1CCOCC1)c1ccc(Nc2nccc(-c3cc4ccccc4s3)n2)cc1 the remaining binding was 86% (binding; competition with immobilised ligand; 1 µM).
For CN(c1ccnc(CNc2nc(Nc3ccc4c(c3)CC(=O)N4)ncc2C(F)(F)F)n1)S(C)(=O)=O, the remaining binding was 100% (cell-free assay; competition with immobilised ligand; 1 µM).
FC(F)(F)Oc1cccc(-c2cnc3ccc(-c4ccncc4)nn23)c1 gave a remaining binding of 33% (cell-free assay; competition with immobilised ligand; 5 µM).
For CCc1ccccc1C(=O)Nc1n[nH]c2c(C)c(F)c(C3C(C#N)=C(C)N(C)C(C)=C3C#N)cc12, the remaining binding was 78% (cell-free assay; competition with immobilised ligand; 1 µM).
The remaining binding of C[C@@H]1CCN(c2nccc(-c3cnn4ncccc34)n2)C1 is reported as 100% (binding; 1 µM).
O=C(c1ccc(Nc2ncc(Cl)c(-c3cc4ccccc4s3)n2)cc1)N1CCC(N2CCCC2)CC1 has a remaining binding of 80% (binding; competition with immobilised ligand; 1 µM).
With C[C@H](c1cccc(C#N)c1)n1cc(Cl)cc(C(N)=O)c1=N the remaining binding was 100% (cell-free assay; competition with immobilised ligand; 1 µM).
CC1CCCN1c1nccc(-c2cnn3ncccc23)n1 (stereo not shown) has a remaining binding of 100% (binding; 1 µM).
